Source: PubChem BioAssay (The Scripps Research Institute Molecular Screening Center)
Hits are enriched below; roughly 2.4% of the tested compounds scored in any of these assays.
S1P4 antag: S1P4 receptor antagonists, primary screen, cell-based | Sphingosine 1-phosphate receptor 4 (Homo sapiens), O95977 | S1P4-expressing cells, antagonist mode, reporter read-out | inhibition, % at 4.98 µM | 220,000 tested, 0.26% active | AID 1510, 2009; in the data active = inhibition above about 29%;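 note: 0% = wells stimulated with agonist and 100% = vehicle wells without agonist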
NPY1 pot ag: NPY-Y1 receptor potentiators or agonists, primary screen, cell-based. Neuropeptide Y receptor type 1 (Homo sapiens), P25929. AID 1304, 2008. NPY-Y1 expressing cells, potentiator/agonist activation. 220,000 tested, 0.37% active. activation, % at 3.6 µM; in the data active = activation above about 33%, passing the limit was not always enough;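 note: cells stimulated with NPY at EC10 then isoproterenol at EC100; 0% = low agonist plus stimulus and 100% = saturating agonist plus stimulus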
Target sequence (P25929 whole entry, looked up): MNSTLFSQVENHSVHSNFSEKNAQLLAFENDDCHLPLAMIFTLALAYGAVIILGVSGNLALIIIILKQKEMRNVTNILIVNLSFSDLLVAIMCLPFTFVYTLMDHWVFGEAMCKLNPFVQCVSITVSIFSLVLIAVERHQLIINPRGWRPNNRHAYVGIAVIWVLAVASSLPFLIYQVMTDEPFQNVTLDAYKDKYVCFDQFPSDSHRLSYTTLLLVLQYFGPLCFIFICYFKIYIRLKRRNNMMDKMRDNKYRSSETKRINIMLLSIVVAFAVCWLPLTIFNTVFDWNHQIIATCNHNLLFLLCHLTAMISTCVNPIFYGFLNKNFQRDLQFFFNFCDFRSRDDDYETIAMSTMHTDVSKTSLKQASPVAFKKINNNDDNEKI
S1P4 ag: S1P4 receptor agonists, primary screen, cell-based. 220,000 tested, 0.35% active. Sphingosine 1-phosphate receptor 4 (Homo sapiens), O95977. S1P4-expressing cell line, agonist reporter assay. activation, % at 4.98 µM. AID 1509, 2009; in the data active = activation above about 11%;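 note: 0% = DMSO vehicle and 100% = reference agonist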
NPY Y1 blocker: NPY-Y1 receptor antagonists, primary screen, cell-based; AID 1040, 2008; HEK293-CNG Y1 cells, membrane potential fluorescence; NPY at EC95, then isoproterenol; Neuropeptide Y receptor type 1 (Homo sapiens), P25929; inhibition, % at 3.6 µM; 200,000 tested, 1% active;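 active = inhibition above the campaign mean inhibition of all tested compounds plus 3 SD, cut at about 20% in these data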;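 note: 0% = DMSO wells given NPY plus isoproterenol and 100% = isoproterenol alone without NPY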
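Assay system: HEK293 cells with Y1 receptor plus CNG channel | Probe or stimulus: NPY (25 nM), isoproterenol (1 µM), Ro 20-1724 (25 µM) | Timing: Compound incubation 1 h at room temperature, readout 45 min post-stimulation | Measured by: Membrane-potential fluorescent dye readout | Benchmarks: High control isoproterenol alone, low control NPY with isoproterenol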
NPY-Y2 antag: NPY-Y2 receptor antagonists, primary screen, cell-based. inhibition, % at 2.7 µM. NPY-Y2 expressing cells, antagonist mode. AID 793, 2007. 140,000 tested, 0.99% active. Neuropeptide Y receptor type 2 (Homo sapiens), P49146; in the data active = inhibition above about 17%;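 note: 0% = vehicle with agonist challenge and 100% = reference antagonist with challenge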
NPY-Y2 PAM-ag: NPY-Y2 potentiators or agonists, primary screen, cell-based. Neuropeptide Y receptor type 2 (Homo sapiens), P49146. cells expressing NPY-Y2, potentiator/agonist read-out. 220,000 tested, 0.45% active. activation, % at 3.6 µM; in the data active = activation above about 27%;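 note: cells stimulated with NPY near EC25 plus isoproterenol at EC100; 0% = vehicle plus submaximal agonist and 100% = vehicle plus saturating agonist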
S1P4 ag conf: S1P4 receptor agonists, retest, confirmation, cell-based, high throughput | activation, % at 4.98 µM | S1P4 agonist cell-based reporter assay | shares compounds with S1P4 ag | 740 tested, 7% active; in the data active = activation above about 12%;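 note: 0% = vehicle and 100% = full reference agonist response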
S1P1 agonist: S1P1 receptor agonists, human, counter-screen for S1P4 agonist project, cell-based. shares compounds with S1P4 ag. S1P1 agonist cell-based assay, activation. activation, % at 4.98 µM. 740 tested, 4% active. AID 1563, 2009; in the data active = activation above about 21%;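 note: 0% = vehicle wells and 100% = reference agonist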
An asterisk follows results filed as active; · = not tested or not shown.

SMILES	S1P4 antag	NPY1 pot ag	S1P4 ag	NPY Y1 blocker	NPY-Y2 antag	NPY-Y2 PAM-ag	S1P4 ag conf	S1P1 agonist
O=c1[nH]cnc2ccccc12	0	-33	-4	2	1	6	·	·
Cc1nc2nc(SCC(=O)O)nn2c(C)c1Cc1c(F)cccc1Cl	-28	-15	0	17	·	-14	·	·
Cc1ccc(C2Nc3ccccc3-c3nc4ccccc4n32)o1 (configuration not stated)	-11	0	12*	2	0	7	-2	2
CC(=O)Oc1cc2oc(=O)c3c(c2cc1Cl)CCC3	-14	-23	15*	3	4	-11	1	-5
O=C(CSc1ncnc2ccccc12)c1ccc2c(c1)OCCO2	-10	4	1	-1	3	-3	·	·
COc1ccc(CC2(CO)CCN(Cc3cnn(C)c3C)CC2)cc1	8	3	17*	1	·	-19	-1	-8
O=C(CSc1nc(O)c(Cc2ccccc2)c(=O)[nH]1)Nc1ccccc1	-5	-3	-3	2	3	-9	·	·
COc1cc(S(=O)(=O)N(Cc2ccccc2)Cc2ccccn2)ccc1-n1cnnn1	6	-13	1	4	0	-13	·	·
Cc1nc(SCC(=O)NC2CCCC2)[nH]c(=O)c1Cc1ccccc1	-4	0	51*	-1	3	0	-2	-6
Cn1c(CSc2nc3ccccc3s2)n[nH]c1=S	1	-31	0	12	7	-21	·	·
Fc1ccccc1COc1ccc(/C=N/n2cnnc2)cc1	-14	8	2	6	8	12	·	·
Cc1ccccc1CSc1ncc(C#N)c(N)n1	-16	-12	2	-3	3	-9	·	·
OC1(c2cccnc2)CCN(Cc2nnnn2Cc2ccccc2)CC1	0	-7	53*	3	·	-5	-2	5
O=C(Nc1ccc2ccccc2c1)N1CCN(c2ncccc2C(F)(F)F)CC1	-14	-23	16*	-1	4	-5	-1	2
O=C(CN1CCSCC1)N/N=C/c1ccccc1F	-2	-25	1	4	-1	-5	·	·
COc1ccc(Cl)cc1C(=O)Nn1cnc2ccccc2c1=O	-14	0	137*	-1	-1	13	-2	0
CC1=Nc2ccccc2/C1=C/c1c(N)n2c(S(=O)(=O)CC(C)C)nsc2nc1=O	-4	1	20*	7	·	-10	-2	-2
N#CCCCSc1ncccc1-c1nc2ccccc2[nH]1	10	10	0	5	0	11	·	·
CCC(C)NC(=O)CSc1nc2ccc(N3CCOCC3)cc2c(=O)n1CCc1ccccc1 (configuration not stated)	-4	12	-1	-4	0	6	·	·
CN(C(=O)c1cccc(C#N)c1)c1nnc(-c2ccncc2)s1	-10	0	0	-7	2	-11	·	·
Cc1cc(C(=O)CN2C(=O)NC(C)(CC(C)C)C2=O)c(C)n1-c1ccc2c(c1)OCO2 (configuration not stated)	-9	6	13*	6	3	0	-2	-1
Cc1cc(C)c2c(=O)[nH]c(SCC(=O)NCCc3ccccc3)nc2n1	-28	-11	12*	6	0	-2	-2	-2
CCCc1cc(=O)oc2cc(OCC(=O)N(C)C)c(Cl)cc12	-23	-13	-1	-2	2	-2	·	·
N#Cc1c(NC(=O)CSc2nnnn2C2CCCCC2)sc2c1CCCC2	-12	6	4	4	-1	1	·	·
CCCn1c(SCC(=O)NCC2CCCO2)nc2c1c(=O)n(C)c(=O)n2C (configuration not stated)	0	5	34*	1	4	3	-2	-2
SMILES	S1P4 antag	NPY1 pot ag	S1P4 ag	NPY Y1 blocker	NPY-Y2 antag	NPY-Y2 PAM-ag	S1P4 ag conf	S1P1 agonist
CC1=CCC2C(=O)N(c3ccc(C)cc3)C(=O)C2C1 (configuration not stated)	-11	-33	-1	1	2	-29	·	·
COc1ccc(-n2nc(C(=O)N3CCN(Cc4ccc5c(c4)OCO5)CC3)c3ccccc3c2=O)cc1	-26	10	0	-1	17	8	·	·
COCCOC(=O)c1c(C)oc2ccc(O)c(CN3CCC(C)CC3)c12	-19	-15	0	15	13	-8	·	·
CCCOc1cc(C)nc(-c2ccccc2O)n1	-12	3	0	6	2	-14	·	·
O=C(N/N=C/c1ccc(Cl)cc1)c1cc2c(s1)-c1ccccc1CC2	-21	3	0	3	-1	-14	·	·
COc1ccc2nc(NC3=NC(C(=O)Nc4ccc(C)cc4)CC(=O)N3)nc(C)c2c1 (configuration not stated)	-15	-5	38*	-5	1	1	-1	-2
O=C(O)c1ccc(N/N=C/c2ccc(-c3ccccc3Cl)o2)cc1	-18	1	11*	·	·	17	8	18
COc1cc2c(cc1OC)-c1cc(NC3CC3)nc(=O)n1CC2	-12	-7	1	11	4	2	·	·
O=C(O)c1ccc(Br)cn1	2	4	27*	1	·	-6	-2	2
C#Cc1cccc(-n2nnc(C(C)=O)c2C)c1	-2	-20	68*	·	·	-4	-2	1
CCCCC(=O)NCCc1ccc(OC)cc1	-2	2	26*	-6	5	8	-2	-4
CCCCN(C)C(=O)c1nc2ccccn2c1CN1CCN(c2ncccn2)CC1	7	-8	-1	7	·	0	·	·
CNCc1c(C)nn(-c2ccccc2)c1C	-4	0	34*	2	·	7	-2	-1
